IC50 data for seven molecules are collected here from ChEMBL document CHEMBL2046293, “Design, synthesis, and biological evaluation of conformationally constrained analogues of naphthol AS-E as inhibitors of CREB-mediated gene transcription” (J Med Chem, 2012).

Test [1] can be described thus: Inhibition of CREB expressed in HEK293T cells assessed as inhibition of forskolin-stimulated CRE transcription incubated for 30 mins prior to forskolin-stimulation measured after 4.5 hrs by luciferase reporter gene assay. The conditions noted are these: HEK-293T. In kind it is cell-based. The method in brief:
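HEK293T cells transfected with pCRE-RLuc (Lipofectamine 2000), replated after 3 h at 1-2 × 10^4 cells/well and attached overnight. Compounds at various concentrations added 30 min before forskolin (10 μM final), then 4.5 h at 37 °C. Lysate Renilla luciferase read with benzyl-coelenterazine (pH 7.4, 10 μg/mL), normalized to Bradford-dye protein (RLU/μg). IC50 from non-linear regression.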
For orientation: Reporter assays use an easily measured gene product as a stand-in for the process of interest.

Test [2] can be described thus: Inhibition of CREB kinase-inducible domain/CREB binding protein KID-interacting domain interaction after 20 to 24 hrs by luciferase reporter gene assay.

Molecules are shown by their SMILES. pIC50: −log10 of the molar value.

In the case of `Cn1nc(Nc2ccc(Cl)cc2)c2cc3ccccc3cc21`, the pIC50 in test [1] is under 4.30; in test [2] it was 5.28.
On to `O=C(Nc1ccc(Cl)cc1)c1cc2ccccc2cc1O`, for which the pIC50 in test [1] is 5.64; in test [2], 5.54.
Take `O=c1[nH]c2cc3ccccc3cc2c(=O)n1-c1ccc(Cl)cc1`: the pIC50 in test [1] and in test [2] was under 4.30 throughout.
`O=c1oc2cc3ccccc3cc2c(=O)n1-c1ccc(Cl)cc1`: the pIC50 in test [1] is 4.51; in test [2], under 4.30.
In the case of `Clc1ccc(Nc2noc3cc4ccccc4cc23)cc1`, the pIC50 was 4.61 in test [1] and under 4.30 in test [2].
For the molecule `Clc1ccc(Nc2n[nH]c3cc4ccccc4cc23)cc1`, the pIC50 is 5.32 in test [1] and 5.06 in test [2].
For `Clc1ccc(Nc2ncnc3cc4ccccc4cc23)cc1` the same measures were 4.72 and 5.02.

For orientation: pIC50 means the IC50 on a negative log10 scale, so that one unit is a factor of ten.
